Laboratory results from ChEMBL document CHEMBL2203081 (Bioorg Med Chem Lett, 2012).

How the values were obtained:
[1] = target: MAP kinase-activated protein kinase 5 (Homo sapiens) (UniProt Q8IW41); experiment: Inhibition of PRAK assessed as residual activity at 10 uM
Brain = experiment: AUClast in Swiss albino mouse brain at 10 mg/kg, po; format: ADME, organism-based; design: time 0 - last, dose 10 mg/kg, route oral; settings: in vivo
Summary of the method: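 Male Swiss Albino mice, single dose given intravenously (1 mg/kg) or orally (10 mg/kg). Drug measured in plasma and brain, with AUClast taken for each. The brain/plasma ratio is based on AUClast, and oral bioavailability is derived from the IV and PO plasma data.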

[2] = target: Serine/threonine-protein kinase WNK3 (Homo sapiens) (UniProt Q9BYP7); experiment: Inhibition of WNK3 assessed as residual activity at 10 uM relative to control
[3] = target: Serine/threonine-protein kinase 35 (Homo sapiens) (UniProt Q8TDR2); experiment: Inhibition of STK35 assessed as residual activity at 10 uM relative to control
[4] = target: Serine/threonine-protein kinase SIK1 (Homo sapiens) (UniProt P57059); experiment: Inhibition of SIK assessed as residual activity at 10 uM relative to control
[5] = target: Receptor tyrosine-protein kinase erbB-2 (Homo sapiens) (UniProt P04626); experiment: Inhibition of ERBB2 assessed as residual activity at 10 uM relative to control
Summary of the method: (§1)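 Competition kinase-binding assay (KINOMEscan) across a non-redundant panel of 329 kinases beyond the radiometric panel; residual binding expressed relative to control.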

[6] = target: Dual specificity tyrosine-phosphorylation-regulated kinase 1A (Homo sapiens) (UniProt Q13627); experiment: Inhibition of DYRK1A assessed as residual activity at 10 uM
Summary of the method: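 Standard radioactivity-based enzymatic kinase assays on a 131-kinase panel run by the Dundee profiling service; residual kinase activity recorded.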

[7] = target: T1, Serine/threonine-protein kinase D1 (Homo sapiens) (UniProt Q15139); experiment: Inhibition of PKD1 assessed as residual activity at 10 uM
T1 sequence (whole entry): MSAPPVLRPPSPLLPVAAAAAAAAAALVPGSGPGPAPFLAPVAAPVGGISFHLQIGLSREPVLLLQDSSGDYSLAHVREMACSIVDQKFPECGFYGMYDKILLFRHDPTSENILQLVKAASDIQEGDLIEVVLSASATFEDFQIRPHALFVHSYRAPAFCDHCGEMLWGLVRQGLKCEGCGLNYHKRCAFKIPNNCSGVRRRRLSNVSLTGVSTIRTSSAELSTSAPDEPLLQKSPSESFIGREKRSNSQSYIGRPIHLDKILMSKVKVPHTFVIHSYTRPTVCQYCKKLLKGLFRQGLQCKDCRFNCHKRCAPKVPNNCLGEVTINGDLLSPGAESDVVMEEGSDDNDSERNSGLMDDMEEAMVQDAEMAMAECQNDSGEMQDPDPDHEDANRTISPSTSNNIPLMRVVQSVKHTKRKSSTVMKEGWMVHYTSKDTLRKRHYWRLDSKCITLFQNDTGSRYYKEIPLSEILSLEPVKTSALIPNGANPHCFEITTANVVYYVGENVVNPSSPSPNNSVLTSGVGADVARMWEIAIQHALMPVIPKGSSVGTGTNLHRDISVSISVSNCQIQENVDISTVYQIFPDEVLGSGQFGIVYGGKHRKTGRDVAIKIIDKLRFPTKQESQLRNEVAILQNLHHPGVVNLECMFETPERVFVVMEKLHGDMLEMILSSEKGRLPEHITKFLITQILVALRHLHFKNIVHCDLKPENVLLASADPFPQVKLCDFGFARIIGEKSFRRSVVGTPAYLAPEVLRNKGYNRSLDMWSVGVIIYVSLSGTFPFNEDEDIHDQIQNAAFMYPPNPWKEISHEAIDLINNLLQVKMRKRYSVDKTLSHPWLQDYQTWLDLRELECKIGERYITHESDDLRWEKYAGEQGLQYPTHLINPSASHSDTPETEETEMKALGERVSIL

[8] = target: Casein kinase II subunit alpha' (Homo sapiens) (UniProt P19784); experiment: Inhibition of CSNK2A2 assessed as residual activity at 10 uM relative to control; summary of the method: as §1
[9] = target: Myotonin-protein kinase (Homo sapiens) (UniProt Q09013); experiment: Inhibition of DMPK assessed as residual activity at 10 uM relative to control; summary of the method: as §1
[10] = target: Mitogen-activated protein kinase 14 (Homo sapiens) (UniProt Q16539); experiment: Inhibition of p38a MAPK assessed as residual activity at 1 uM
[11] = target: Death-associated protein kinase 1 (Homo sapiens) (UniProt P53355); experiment: Inhibition of DAPK1 assessed as residual activity at 10 uM relative to control; summary of the method: as §1
[12] = target: Inhibitor of nuclear factor kappa-B kinase subunit epsilon (Homo sapiens) (UniProt Q14164); experiment: Inhibition of IKKe assessed as residual activity at 1 uM
[13] = target: Serine/threonine-protein kinase MRCK alpha (Homo sapiens) (UniProt Q5VT25); experiment: Inhibition of MRCKA assessed as residual activity at 10 uM relative to control
[14] = target: Tyrosine-protein kinase BTK (Homo sapiens) (UniProt Q06187); experiment: Inhibition of BTK assessed as residual activity at 10 uM relative to control
[15] = target: BMP-2-inducible protein kinase (Homo sapiens) (UniProt Q9NSY1); experiment: Inhibition of BIKE assessed as residual activity at 10 uM relative to control
[16] = target: Myosin light chain kinase, smooth muscle (Homo sapiens) (UniProt Q15746); experiment: Inhibition of SmMLCK assessed as residual activity at 10 uM
[17] = target: AP2-associated protein kinase 1 (Homo sapiens) (UniProt Q2M2I8); experiment: Inhibition of AAK1 assessed as residual activity at 10 uM relative to control
[18] = target: Atypical kinase COQ8B, mitochondrial (Homo sapiens) (UniProt Q96D53); experiment: Inhibition of ADCK4 assessed as residual activity at 10 uM relative to control
[19] = target: Ephrin type-A receptor 8 (Homo sapiens) (UniProt P29322); experiment: Inhibition of EPHA8 assessed as residual activity at 10 uM relative to control; summary of the method: as §1
[20] = target: Homeodomain-interacting protein kinase 4 (Homo sapiens) (UniProt Q8NE63); experiment: Inhibition of HIPK4 assessed as residual activity at 10 uM relative to control
[21] = target: Casein kinase I isoform gamma-1 (Homo sapiens) (UniProt Q9HCP0); experiment: Inhibition of CSNK1G1 assessed as residual activity at 10 uM relative to control; summary of the method: as §1
[22] = target: T1, Serine/threonine-protein kinase D1 (Homo sapiens); experiment: Inhibition of PKD1 assessed as residual activity at 1 uM
[23] = target: Glycogen synthase kinase-3 beta (Homo sapiens) (UniProt P49841); experiment: Inhibition of GSK3b assessed as residual activity at 1 uM
Summary of the method: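 Radioactivity-based enzymatic activity assay of the named kinase, run as part of a 131-kinase specificity panel at the National Centre for Protein Kinase Profiling (Dundee). Residual activity was read at the stated single inhibitor concentration.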

[24] = target: Protein-tyrosine kinase 6 (Homo sapiens) (UniProt Q13882); experiment: Inhibition of BRK assessed as residual activity at 10 uM
Summary of the method: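 Radioactivity-based enzymatic assay against a panel of 131 kinases (Dundee profiling). Activity remaining was measured with compound present at the stated concentration.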

Chain of Inhibitor of nuclear factor kappa-B kinase subunit epsilon (Homo sapiens) (Q14164 whole entry): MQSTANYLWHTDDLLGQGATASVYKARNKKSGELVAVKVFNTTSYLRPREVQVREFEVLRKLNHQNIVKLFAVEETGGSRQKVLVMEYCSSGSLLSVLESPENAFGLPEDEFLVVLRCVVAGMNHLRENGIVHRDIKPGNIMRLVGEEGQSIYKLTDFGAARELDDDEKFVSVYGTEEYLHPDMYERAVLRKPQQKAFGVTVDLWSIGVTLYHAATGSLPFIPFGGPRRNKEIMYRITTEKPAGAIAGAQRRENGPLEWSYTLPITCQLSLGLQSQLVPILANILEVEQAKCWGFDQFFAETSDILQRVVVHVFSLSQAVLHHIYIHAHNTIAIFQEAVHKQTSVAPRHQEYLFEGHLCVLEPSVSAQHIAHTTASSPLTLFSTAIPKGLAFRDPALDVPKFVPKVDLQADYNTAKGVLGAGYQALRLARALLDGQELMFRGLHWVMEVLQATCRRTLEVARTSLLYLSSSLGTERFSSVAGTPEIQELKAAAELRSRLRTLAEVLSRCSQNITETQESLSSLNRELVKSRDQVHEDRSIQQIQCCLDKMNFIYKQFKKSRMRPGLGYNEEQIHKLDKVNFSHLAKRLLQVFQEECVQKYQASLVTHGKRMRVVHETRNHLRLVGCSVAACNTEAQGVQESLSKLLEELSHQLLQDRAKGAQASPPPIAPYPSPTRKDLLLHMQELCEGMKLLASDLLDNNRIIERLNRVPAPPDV
Chain of Death-associated protein kinase 1 (Homo sapiens) (P53355 whole entry, looked up): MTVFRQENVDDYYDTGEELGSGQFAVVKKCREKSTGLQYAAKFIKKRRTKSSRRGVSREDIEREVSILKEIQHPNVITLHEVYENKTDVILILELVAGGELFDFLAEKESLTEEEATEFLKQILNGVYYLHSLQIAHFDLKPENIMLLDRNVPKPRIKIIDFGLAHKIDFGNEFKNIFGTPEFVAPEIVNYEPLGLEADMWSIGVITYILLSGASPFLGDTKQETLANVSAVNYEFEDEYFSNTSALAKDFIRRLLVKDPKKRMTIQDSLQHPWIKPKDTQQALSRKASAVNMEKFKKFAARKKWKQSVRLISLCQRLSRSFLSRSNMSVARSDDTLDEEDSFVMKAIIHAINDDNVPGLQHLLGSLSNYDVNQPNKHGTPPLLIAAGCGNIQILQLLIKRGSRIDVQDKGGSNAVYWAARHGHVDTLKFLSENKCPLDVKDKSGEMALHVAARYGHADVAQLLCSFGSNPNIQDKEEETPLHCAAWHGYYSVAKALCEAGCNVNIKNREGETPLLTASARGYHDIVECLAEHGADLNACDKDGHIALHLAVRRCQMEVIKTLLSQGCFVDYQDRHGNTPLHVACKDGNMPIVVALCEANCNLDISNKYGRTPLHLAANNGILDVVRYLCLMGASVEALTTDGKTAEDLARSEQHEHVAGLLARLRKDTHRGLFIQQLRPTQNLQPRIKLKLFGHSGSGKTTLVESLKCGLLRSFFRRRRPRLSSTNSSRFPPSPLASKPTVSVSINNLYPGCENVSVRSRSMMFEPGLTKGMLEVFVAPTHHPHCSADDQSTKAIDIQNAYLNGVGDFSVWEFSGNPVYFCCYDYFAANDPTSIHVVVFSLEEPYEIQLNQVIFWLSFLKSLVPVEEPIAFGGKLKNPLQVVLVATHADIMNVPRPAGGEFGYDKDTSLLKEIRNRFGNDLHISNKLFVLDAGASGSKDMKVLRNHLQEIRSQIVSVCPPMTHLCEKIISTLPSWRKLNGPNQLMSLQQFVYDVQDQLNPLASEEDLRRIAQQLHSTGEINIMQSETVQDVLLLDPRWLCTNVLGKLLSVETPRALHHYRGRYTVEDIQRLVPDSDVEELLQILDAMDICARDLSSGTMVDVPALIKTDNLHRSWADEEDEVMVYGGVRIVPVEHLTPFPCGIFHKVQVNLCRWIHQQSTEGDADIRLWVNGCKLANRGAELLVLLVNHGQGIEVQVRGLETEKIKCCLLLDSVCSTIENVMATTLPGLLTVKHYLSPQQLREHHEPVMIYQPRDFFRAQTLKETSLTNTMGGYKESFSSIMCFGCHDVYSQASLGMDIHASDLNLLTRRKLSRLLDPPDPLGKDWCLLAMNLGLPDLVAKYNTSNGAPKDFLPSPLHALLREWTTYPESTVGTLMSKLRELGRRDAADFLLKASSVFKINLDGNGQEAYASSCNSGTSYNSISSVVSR
Chain of Receptor tyrosine-protein kinase erbB-2 (Homo sapiens) (P04626 whole entry): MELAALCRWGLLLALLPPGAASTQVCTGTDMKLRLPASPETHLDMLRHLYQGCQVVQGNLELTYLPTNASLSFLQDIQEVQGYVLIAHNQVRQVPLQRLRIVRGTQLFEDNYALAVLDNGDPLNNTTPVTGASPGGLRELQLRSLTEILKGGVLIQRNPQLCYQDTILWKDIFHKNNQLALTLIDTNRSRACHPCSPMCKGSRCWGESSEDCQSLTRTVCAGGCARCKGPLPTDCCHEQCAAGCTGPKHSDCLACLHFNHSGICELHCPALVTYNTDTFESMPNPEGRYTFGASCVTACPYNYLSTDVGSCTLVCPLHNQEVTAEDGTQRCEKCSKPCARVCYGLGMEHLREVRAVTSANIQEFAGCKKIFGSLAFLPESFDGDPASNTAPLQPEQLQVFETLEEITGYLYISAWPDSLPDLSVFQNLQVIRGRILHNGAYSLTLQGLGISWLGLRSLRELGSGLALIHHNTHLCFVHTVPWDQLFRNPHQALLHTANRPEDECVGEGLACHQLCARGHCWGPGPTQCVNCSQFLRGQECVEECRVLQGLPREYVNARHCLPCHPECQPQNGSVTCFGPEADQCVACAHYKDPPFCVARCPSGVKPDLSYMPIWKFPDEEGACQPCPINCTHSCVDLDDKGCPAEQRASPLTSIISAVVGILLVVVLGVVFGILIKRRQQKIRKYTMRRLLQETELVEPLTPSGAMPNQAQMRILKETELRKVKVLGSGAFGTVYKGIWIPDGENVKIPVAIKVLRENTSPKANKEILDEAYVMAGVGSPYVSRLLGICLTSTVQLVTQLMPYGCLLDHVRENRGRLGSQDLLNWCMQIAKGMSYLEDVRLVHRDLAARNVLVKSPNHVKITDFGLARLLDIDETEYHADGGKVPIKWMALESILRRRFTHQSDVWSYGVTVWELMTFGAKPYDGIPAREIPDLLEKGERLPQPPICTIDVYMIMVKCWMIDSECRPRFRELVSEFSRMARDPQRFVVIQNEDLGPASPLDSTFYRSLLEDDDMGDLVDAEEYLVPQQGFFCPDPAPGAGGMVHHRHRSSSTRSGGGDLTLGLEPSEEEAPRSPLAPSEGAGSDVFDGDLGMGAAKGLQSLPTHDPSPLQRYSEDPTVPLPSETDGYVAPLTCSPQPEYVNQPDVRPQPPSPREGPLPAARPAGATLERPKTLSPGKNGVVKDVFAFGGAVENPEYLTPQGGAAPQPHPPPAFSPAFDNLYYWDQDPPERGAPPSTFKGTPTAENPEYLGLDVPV
Chain of Casein kinase II subunit alpha' (Homo sapiens) (P19784 whole entry, looked up): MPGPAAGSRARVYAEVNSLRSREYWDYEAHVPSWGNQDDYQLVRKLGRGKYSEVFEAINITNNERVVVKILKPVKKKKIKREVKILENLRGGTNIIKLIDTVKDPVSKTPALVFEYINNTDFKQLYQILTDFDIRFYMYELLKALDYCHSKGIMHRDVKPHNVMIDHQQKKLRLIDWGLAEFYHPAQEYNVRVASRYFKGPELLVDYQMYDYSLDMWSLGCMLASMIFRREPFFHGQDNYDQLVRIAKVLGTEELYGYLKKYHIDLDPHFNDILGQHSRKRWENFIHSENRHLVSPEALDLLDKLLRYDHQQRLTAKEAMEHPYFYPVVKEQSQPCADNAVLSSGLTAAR
Chain of Myotonin-protein kinase (Homo sapiens) (Q09013 whole entry): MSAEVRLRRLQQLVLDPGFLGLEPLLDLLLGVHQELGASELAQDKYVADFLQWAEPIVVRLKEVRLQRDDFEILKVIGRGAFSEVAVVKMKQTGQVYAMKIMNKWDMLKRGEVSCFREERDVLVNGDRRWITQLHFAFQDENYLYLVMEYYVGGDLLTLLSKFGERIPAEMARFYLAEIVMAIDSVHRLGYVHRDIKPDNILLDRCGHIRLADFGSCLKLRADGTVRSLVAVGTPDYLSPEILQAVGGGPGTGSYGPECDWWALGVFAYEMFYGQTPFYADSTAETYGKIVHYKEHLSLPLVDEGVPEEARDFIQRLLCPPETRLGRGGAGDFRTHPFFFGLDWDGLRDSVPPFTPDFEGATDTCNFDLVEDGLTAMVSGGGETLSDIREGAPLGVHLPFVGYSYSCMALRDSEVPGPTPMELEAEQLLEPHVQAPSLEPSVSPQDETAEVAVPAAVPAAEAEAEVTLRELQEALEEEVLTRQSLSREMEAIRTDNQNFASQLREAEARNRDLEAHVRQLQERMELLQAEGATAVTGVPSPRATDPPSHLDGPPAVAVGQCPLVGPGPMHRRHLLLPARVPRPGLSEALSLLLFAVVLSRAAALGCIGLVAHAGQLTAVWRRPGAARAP
Chain of Casein kinase I isoform gamma-1 (Homo sapiens) (Q9HCP0 whole entry, looked up, canonical isoform): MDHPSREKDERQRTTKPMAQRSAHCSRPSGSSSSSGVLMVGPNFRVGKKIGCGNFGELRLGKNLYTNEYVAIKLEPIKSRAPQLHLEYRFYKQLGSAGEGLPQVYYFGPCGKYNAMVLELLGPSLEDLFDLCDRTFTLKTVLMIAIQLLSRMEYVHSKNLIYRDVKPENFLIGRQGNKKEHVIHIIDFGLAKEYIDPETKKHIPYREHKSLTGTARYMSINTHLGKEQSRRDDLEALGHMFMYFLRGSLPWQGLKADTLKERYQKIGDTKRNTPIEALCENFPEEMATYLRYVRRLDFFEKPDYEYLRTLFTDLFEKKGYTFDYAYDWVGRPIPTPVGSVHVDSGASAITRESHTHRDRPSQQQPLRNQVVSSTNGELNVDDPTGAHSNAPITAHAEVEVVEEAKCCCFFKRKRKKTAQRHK

SMILES: O=C(Nc1cccnc1)c1cc(-c2ccnc(F)c2)ccc1OCc1ccccc1
- Activity [1]: 114%
- AUClast (Brain): 1539.4 ng·h/mL
- Activity [2]: 62%
- Activity [3]: 44%
- Activity [4]: 46%
- Activity [5]: 57%
- Activity [6]: 104%
- Activity [7]: 76%
- Activity [8]: 70%
- Activity [9]: 58%
- Activity [10]: 101%
- Activity [11]: 40%
- Activity [12]: 106%
- Activity [13]: 56%
- Activity [14]: 64%
- Activity [15]: 65%
- Activity [16]: 23%
- Activity [17]: 67%
- Activity [18]: 26%
- Activity [19]: 52%
- Activity [20]: 80%
- Activity [21]: 79%
- Activity [22]: 80%
- Activity [23]: 119%
- Activity [24]: 101%
